Measurements from ChEMBL document CHEMBL4616666, “Discovery of SHP2-D26 as a First, Potent, and Effective PROTAC Degrader of SHP2 Protein” (J Med Chem, 2020).
pIC50: −log10 of the molar value.

Assays:
[1] = target: T1, von Hippel-Lindau disease tumor suppressor/Tyrosine-protein phosphatase non-receptor type 11 (Homo sapiens, UniProt Q06124+P40337); assay: Protac activity at VHL1/SHP2 in human KYSE520 cells assessed as induction of SHP2 degradation at 0.1 uM measured after 6 hrs by Western blot analysis relative to control; format: cell-based
Procedure, shortened: (§1)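 KYSE520 cells in RPMI 1640 + 10% FBS, 37 °C, 5% CO2, were exposed to degrader for 6 h. SHP2 was measured by Western blot and densitometry, with background-subtracted band normalized to net GAPDH band. Values are the average of three independent experiments.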

[2] = target: T1, von Hippel-Lindau disease tumor suppressor/Tyrosine-protein phosphatase non-receptor type 11; assay: Protac activity at VHL1/SHP2 in human MV4-11 cells assessed as induction of SHP2 degradation at 0.1 uM measured after 24 hrs by Western blot analysis relative to control; format: cell-based
Procedure, shortened: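 MV4;11 cells in IMDM + 10% FBS were exposed to degrader for 24 h. SHP2 was quantified by Western blot densitometry, with background-subtracted band divided by net GAPDH loading-control band. Average of three independent experiments.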

[3] = target: T1, von Hippel-Lindau disease tumor suppressor/Tyrosine-protein phosphatase non-receptor type 11; assay: Protac activity at VHL1/SHP2 in human KYSE520 cells assessed as induction of SHP2 degradation at 1 uM measured after 6 hrs by Western blot analysis relative to control; format: cell-based; procedure, shortened: as §1
MV4-11 = assay: Growth inhibition of human MV4-11 cells measured after 4 days by WST8 assay; settings: MV4-11, 96 h
KYSE-520 cell line = assay: Growth inhibition of human KYSE520 cells measured after 4 days by WST8 assay; settings: KYSE-520, 96 h

T1 sequence (P40337 whole entry partner): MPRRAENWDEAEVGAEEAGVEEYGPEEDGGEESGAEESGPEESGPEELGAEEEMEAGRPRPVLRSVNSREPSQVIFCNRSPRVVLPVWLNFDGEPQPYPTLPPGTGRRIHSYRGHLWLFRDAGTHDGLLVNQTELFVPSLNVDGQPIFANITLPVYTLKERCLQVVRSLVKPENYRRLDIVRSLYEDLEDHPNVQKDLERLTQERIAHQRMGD
T1 sequence (Q06124 2-593 limits assumed): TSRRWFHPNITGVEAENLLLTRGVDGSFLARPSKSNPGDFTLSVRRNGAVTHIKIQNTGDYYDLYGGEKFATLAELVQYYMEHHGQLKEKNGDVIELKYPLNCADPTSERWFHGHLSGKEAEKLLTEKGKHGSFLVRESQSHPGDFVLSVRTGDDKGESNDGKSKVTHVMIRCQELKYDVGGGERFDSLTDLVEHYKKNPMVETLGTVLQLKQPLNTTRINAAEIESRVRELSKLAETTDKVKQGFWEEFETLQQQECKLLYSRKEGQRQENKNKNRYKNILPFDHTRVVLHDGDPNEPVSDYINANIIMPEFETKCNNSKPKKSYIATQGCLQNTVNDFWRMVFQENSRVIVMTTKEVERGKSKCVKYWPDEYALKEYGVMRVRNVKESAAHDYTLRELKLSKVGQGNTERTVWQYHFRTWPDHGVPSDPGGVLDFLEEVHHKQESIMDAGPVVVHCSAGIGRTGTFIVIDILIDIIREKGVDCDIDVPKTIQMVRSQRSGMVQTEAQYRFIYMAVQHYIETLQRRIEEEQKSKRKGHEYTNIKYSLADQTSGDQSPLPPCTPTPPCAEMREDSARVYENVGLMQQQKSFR

Activity [1]	Activity [2]	Activity [3]	Structure (SMILES)	pIC50 (MV4-11)	pIC50 (KYSE-520 cell line)
> 95%	> 95%	> 95%	Cc1ncsc1-c1ccc([C@H](C)NC(=O)[C@@H]2C[C@@H](O)CN2C(=O)[C@@H](NC(=O)CCCCCCCCCN2CCN(C(=O)CCC(=O)Nc3cccc(Sc4ncc(N5CCC(C)(N)CC5)nc4N)c3Cl)CC2)C(C)(C)C)cc1 (single isomer, unassigned)		
> 95%		93%	Cc1ncsc1-c1ccc([C@H](C)NC(=O)[C@@H]2C[C@@H](O)CN2C(=O)[C@@H](NC(=O)CCCCCCCCCCCNC(=O)CC(=O)Nc2cccc(Sc3ncc(N4CCC(C)(N)CC4)nc3N)c2Cl)C(C)(C)C)cc1 (single isomer, unassigned)		
32%	85%	87%	Cc1ncsc1-c1ccc([C@H](C)NC(=O)[C@@H]2C[C@@H](O)CN2C(=O)[C@@H](NC(=O)CCOCCOCCOCCNC(=O)CCC(=O)Nc2cccc(Sc3ncc(N4CCC(C)(N)CC4)nc3N)c2Cl)C(C)(C)C)cc1 (single isomer, unassigned)		
> 95%	> 95%	> 95%	Cc1ncsc1-c1ccc([C@H](C)NC(=O)[C@@H]2C[C@@H](O)CN2C(=O)[C@@H](NC(=O)CCCCCCCOc2ccc(NC(=O)CCC(=O)Nc3cccc(Sc4ncc(N5CCC(C)(N)CC5)nc4N)c3Cl)cc2)C(C)(C)C)cc1		
13%		6%	Cc1ncsc1-c1ccc([C@H](C)NC(=O)[C@@H]2C[C@@H](O)CN2C(=O)[C@@H](NC(=O)CCCCNC(=O)CC(=O)Nc2cccc(Sc3ncc(N4CCC(C)(N)CC4)nc3N)c2Cl)C(C)(C)C)cc1 (single isomer, unassigned)		
53%	95%	> 95%	Cc1ncsc1-c1ccc([C@H](C)NC(=O)[C@@H]2C[C@@H](O)CN2C(=O)[C@@H](NC(=O)COCCOCCOCCOCCNC(=O)CCC(=O)Nc2cccc(Sc3ncc(N4CCC(C)(N)CC4)nc3N)c2Cl)C(C)(C)C)cc1 (single isomer, unassigned)		
> 95%		> 95%	Cc1ncsc1-c1ccc([C@H](C)NC(=O)[C@@H]2C[C@@H](O)CN2C(=O)[C@@H](NC(=O)CCCCCCCCCCCNC(=O)CCC(=O)Nc2cccc(Sc3ncc(N4CCC(C)(N)CC4)nc3N)c2Cl)C(C)(C)C)cc1		
4%		0%	Cc1ncsc1-c1ccc([C@H](C)NC(=O)[C@@H]2C[C@@H](O)CN2C(=O)[C@@H](NC(=O)CCNC(=O)CC(=O)Nc2cccc(Sc3ncc(N4CCC(C)(N)CC4)nc3N)c2Cl)C(C)(C)C)cc1		
0%	9%	82%	Cc1ncsc1-c1ccc([C@H](C)NC(=O)[C@@H]2C[C@@H](O)CN2C(=O)[C@@H](NC(=O)CCCCN2CCN(CCCCNC(=O)CCC(=O)Nc3cccc(Sc4ncc(N5CCC(C)(N)CC5)nc4N)c3Cl)CC2)C(C)(C)C)cc1 (single isomer, unassigned)		
20%		14%	Cc1ncsc1-c1ccc([C@H](C)NC(=O)[C@@H]2C[C@@H](O)CN2C(=O)[C@@H](NC(=O)CCCCCCCNC(=O)CC(=O)Nc2cccc(Sc3ncc(N4CCC(C)(N)CC4)nc3N)c2Cl)C(C)(C)C)cc1 (single isomer, unassigned)		

Further lines, the compound ahead of its results:

Structure (SMILES)	Activity [1]	Activity [2]	Activity [3]	pIC50 (MV4-11)	pIC50 (KYSE-520 cell line)
Cc1ncsc1-c1ccc([C@H](C)NC(=O)[C@@H]2C[C@@H](O)CN2C(=O)[C@@H](NC(=O)CCCCCCCCCCCN2CCN(CC(=O)Nc3cccc(Sc4ncc(N5CCC(C)(N)CC5)nc4N)c3Cl)CC2)C(C)(C)C)cc1 (single isomer, unassigned)	80%	6%	> 95%		
Cc1ncsc1-c1ccc([C@H](C)NC(=O)[C@@H]2C[C@@H](O)CN2C(=O)[C@@H](NC(=O)CCCCCCCCCCNC(=O)CC(=O)Nc2cccc(Sc3ncc(N4CCC(C)(N)CC4)nc3N)c2Cl)C(C)(C)C)cc1 (single isomer, unassigned)	> 95%		> 95%		
Cc1ncsc1-c1ccc([C@H](C)NC(=O)[C@@H]2C[C@@H](O)CN2C(=O)[C@@H](NC(=O)CCCCCCCCCCNC(=O)CCC(=O)Nc2cccc(Sc3ncc(N4CCC(C)(N)CC4)nc3N)c2Cl)C(C)(C)C)cc1	> 95%		> 95%		
Cc1ncsc1-c1ccc([C@H](C)NC(=O)[C@@H]2C[C@@H](O)CN2C(=O)[C@@H](NC(=O)CCCCCCCCCNC(=O)CC(=O)Nc2cccc(Sc3ncc(N4CCC(C)(N)CC4)nc3N)c2Cl)C(C)(C)C)cc1 (single isomer, unassigned)	> 95%		> 95%		
Cc1ncsc1-c1ccc([C@H](C)NC(=O)[C@@H]2C[C@@H](O)CN2C(=O)[C@@H](NC(=O)CCCCCCCCCCCCCCC(=O)Nc2cccc(Sc3ncc(N4CCC(C)(N)CC4)nc3N)c2Cl)C(C)(C)C)cc1 (single isomer, unassigned)	62%	8%	90%		
Cc1ncsc1-c1ccc([C@H](C)NC(=O)[C@@H]2C[C@@H](O)CN2C(=O)[C@@H](NC(=O)CCCCCCCCNC(=O)CC(=O)Nc2cccc(Sc3ncc(N4CCC(C)(N)CC4)nc3N)c2Cl)C(C)(C)C)cc1 (single isomer, unassigned)	81%		80%		
Cc1ncsc1-c1ccc([C@H](C)NC(=O)[C@@H]2C[C@@H](O)CN2C(=O)[C@@H](NC(=O)CCCNC(=O)CC(=O)Nc2cccc(Sc3ncc(N4CCC(C)(N)CC4)nc3N)c2Cl)C(C)(C)C)cc1 (single isomer, unassigned)	9%		7%		
Cc1ncsc1-c1ccc([C@H](C)NC(=O)[C@@H]2C[C@@H](O)CN2C(=O)[C@@H](NC(=O)CCCCCCCCCCCNC(=O)CCCC(=O)Nc2cccc(Sc3ncc(N4CCC(C)(N)CC4)nc3N)c2Cl)C(C)(C)C)cc1 (single isomer, unassigned)	> 95%		> 95%		
Cc1ncsc1-c1ccc([C@H](C)NC(=O)[C@@H]2C[C@@H](O)CN2C(=O)[C@@H](NC(=O)COCCOCCOCCNC(=O)CCC(=O)Nc2cccc(Sc3ncc(N4CCC(C)(N)CC4)nc3N)c2Cl)C(C)(C)C)cc1 (single isomer, unassigned)	80%	> 95%	> 95%		
Cc1ncsc1-c1ccc([C@H](C)NC(=O)[C@@H]2C[C@@H](O)CN2C(=O)[C@@H](NC(=O)CCCCCNC(=O)CC(=O)Nc2cccc(Sc3ncc(N4CCC(C)(N)CC4)nc3N)c2Cl)C(C)(C)C)cc1 (single isomer, unassigned)	0%		3%		
Cc1ncsc1-c1ccc([C@H](C)NC(=O)[C@@H]2C[C@@H](O)CN2C(=O)[C@@H](NC(=O)CCCCCCNC(=O)CC(=O)Nc2cccc(Sc3ncc(N4CCC(C)(N)CC4)nc3N)c2Cl)C(C)(C)C)cc1 (single isomer, unassigned)	0%		0%		
CC(=O)Nc1cccc(Sc2ncc(N3CCC(C)(N)CC3)nc2N)c1Cl				5.18	4.40
Cc1ncsc1-c1ccc([C@H](C)NC(=O)[C@@H]2C[C@@H](O)CN2C(=O)[C@@H](NC(=O)CCCCCCCCCCN2CCN(CC(=O)Nc3cccc(Sc4ncc(N5CCC(C)(N)CC5)nc4N)c3Cl)CC2)C(C)(C)C)cc1 (single isomer, unassigned)	85%	47%	> 95%		
CC1(N)CCN(c2cnc(-c3cccc(Cl)c3Cl)c(N)n2)CC1				6.00	4.74
